# Assay results reported in ChEMBL document CHEMBL3868627, “Radical scavenging and antibacterial activity of caffemides against gram positive, gram negative and clinical drug resistance bacteria” (Bioorg Med Chem Lett, 2016).
# Legend:
# [1] = system: Mycolicibacterium smegmatis; assay: Bactericidal activity against Mycobacterium smegmatis MC2 155 ATCC 700084 at 50 ug/ml measured after 24 hrs by serial dilution method relative to control; format: functional
# Procedure, shortened: (§1)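 Bacteria were exposed to test compound over a range of µg/ml concentrations. Viable bacteria were counted by colony forming unit (CFU) assay at set time points (6 h and 24 h for M. smegmatis and S. aureus strains), and untreated bacteria served as the control. Percentage of population killed was calculated relative to the untreated control. Values are means ± S.D of three independent trials.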
# [2] = system: Mycolicibacterium smegmatis; assay: Antibacterial activity against Mycobacterium smegmatis MC2 155 ATCC 700084 assessed as colony forming units at 200 ug/ml measured after 6 hrs by serial dilution method (reference value: 70 +/- 1.73 10^3CFU); format: functional; procedure, shortened: as §1
# Pseudomonas aeruginosa [3] = assay: Antibacterial activity against Pseudomonas aeruginosa PAO1 ATCC 15692 assessed as colony forming units at 1 ug/ml measured after 1 hr by serial dilution method (reference value: 85.33 +/- 4.04 10^8CFU); format: functional
# [4] = system: Mycolicibacterium smegmatis; assay: Antibacterial activity against Mycobacterium smegmatis MC2 155 ATCC 700084 assessed as colony forming units at 10 ug/ml measured after 24 hrs by serial dilution method (reference value: 84 +/- 4.35 10^3CFU); format: functional; procedure, shortened: as §1
# Staphylococcus aureus [5] = assay: Antibacterial activity against Staphylococcus aureus ATCC 25923 assessed as colony forming units at 200 ug/ml measured after 24 hrs by serial dilution method (reference value: 77.66 +/- 5.13 10^6CFU); format: functional
# Staphylococcus aureus [6] = assay: Antibacterial activity against Staphylococcus aureus ATCC 25923 assessed as colony forming units at 50 ug/ml measured after 6 hrs by serial dilution method (reference value: 65.66 +/- 3.51 10^6CFU); format: functional
# [7] = Antioxidant activity assessed as DPPH free radical scavenging activity measured after 30 mins by spectrophotometry; format: functional
# Procedure, shortened: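 DPPH radical scavenging in ethanolic solution with a final DPPH concentration of 100 µM. Absorbance read at 517 nm. Percent inhibition = (A control − A test)/A control, where the control is DPPH without sample. The inhibition-versus-concentration plot gives EC50, the concentration giving a 50% drop in absorbance. Mean ± S.D. of three independent trials.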
# Pseudomonas aeruginosa [8] = assay: Antibacterial activity against Pseudomonas aeruginosa PAO1 ATCC 15692 assessed as colony forming units at 100 ug/ml measured after 3 hr by serial dilution method (reference value: 141.66 +/- 7.5 10^8CFU); format: functional
# Pseudomonas aeruginosa [9] = assay: Antibacterial activity against Pseudomonas aeruginosa PAO1 ATCC 15692 assessed as colony forming units at 200 ug/ml measured after 3 hr by serial dilution method (reference value: 141.66 +/- 7.5 10^8CFU); format: functional
# [10] = system: Mycolicibacterium smegmatis; assay: Antibacterial activity against Mycobacterium smegmatis MC2 155 ATCC 700084 assessed as colony forming units at 500 ug/ml measured after 6 hrs by serial dilution method (reference value: 70 +/- 1.73 10^3CFU); format: functional; procedure, shortened: as §1
# Pseudomonas aeruginosa [11] = assay: Antibacterial activity against Pseudomonas aeruginosa PAO1 ATCC 15692 assessed as colony forming units at 50 ug/ml measured after 3 hr by serial dilution method (reference value: 141.66 +/- 7.5 10^8CFU); format: functional
# Pseudomonas aeruginosa [12] = assay: Antibacterial activity against Pseudomonas aeruginosa PAO1 ATCC 15692 assessed as colony forming units at 200 ug/ml measured after 1 hr by serial dilution method (reference value: 85.33 +/- 4.04 10^8CFU); format: functional
# Staphylococcus aureus [13] = assay: Antibacterial activity against Staphylococcus aureus ATCC 25923 assessed as colony forming units at 1 ug/ml measured after 24 hrs by serial dilution method (reference value: 77.66 +/- 5.13 10^6CFU); format: functional
# Staphylococcus aureus [14] = assay: Antibacterial activity against Staphylococcus aureus ATCC 25923 assessed as colony forming units at 100 ug/ml measured after 6 hrs by serial dilution method (reference value: 65.66 +/- 3.51 10^6CFU); format: functional
# [15] = system: Mycolicibacterium smegmatis; assay: Antibacterial activity against Mycobacterium smegmatis MC2 155 ATCC 700084 assessed as colony forming units at 1 ug/ml measured after 24 hrs by serial dilution method (reference value: 84 +/- 4.35 10^3CFU); format: functional; procedure, shortened: as §1
# Staphylococcus aureus [16] = assay: Antibacterial activity against methicillin-resistant Staphylococcus aureus ATCC 43300 assessed as colony forming units at 1 ug/ml measured after 6 hrs by serial dilution method (reference value: 64.33 +/- 3.51 10^6CFU); format: functional; procedure, shortened: as §1
# [17] = system: Mycolicibacterium smegmatis; assay: Bactericidal activity against Mycobacterium smegmatis MC2 155 ATCC 700084 at 50 ug/ml measured after 6 hrs by serial dilution method relative to control; format: functional; procedure, shortened: as §1
# Pseudomonas aeruginosa [18] = assay: Antibacterial activity against Pseudomonas aeruginosa PAO1 ATCC 15692 assessed as colony forming units at 300 ug/ml measured after 3 hr by serial dilution method (reference value: 141.66 +/- 7.5 10^8CFU); format: functional
# Pseudomonas aeruginosa [19] = assay: Antibacterial activity against Pseudomonas aeruginosa PAO1 ATCC 15692 assessed as colony forming units at 300 ug/ml measured after 1 hr by serial dilution method (reference value: 85.33 +/- 4.04 10^8CFU); format: functional
# Pseudomonas aeruginosa [20] = assay: Antibacterial activity against Pseudomonas aeruginosa PAO1 ATCC 15692 assessed as colony forming units at 10 ug/ml measured after 3 hr by serial dilution method (reference value: 141.66 +/- 7.5 10^8CFU); format: functional
# Pseudomonas aeruginosa [21] = assay: Antibacterial activity against Pseudomonas aeruginosa PAO1 ATCC 15692 assessed as colony forming units at 100 ug/ml measured after 1 hr by serial dilution method (reference value: 85.33 +/- 4.04 10^8CFU); format: functional
# [22] = system: Mycolicibacterium smegmatis; assay: Antibacterial activity against Mycobacterium smegmatis MC2 155 ATCC 700084 assessed as colony forming units at 100 ug/ml measured after 24 hrs by serial dilution method (reference value: 84 +/- 4.35 10^3CFU); format: functional; procedure, shortened: as §1
# Staphylococcus aureus [23] = assay: Antibacterial activity against Staphylococcus aureus ATCC 25923 assessed as colony forming units at 100 ug/ml measured after 24 hrs by serial dilution method (reference value: 77.66 +/- 5.13 10^6CFU); format: functional
# Staphylococcus aureus [24] = assay: Bactericidal activity against Staphylococcus aureus ATCC 25923 at 50 ug/ml measured after 24 hrs by serial dilution method relative to control; format: functional
# Pseudomonas aeruginosa [25] = assay: Antibacterial activity against Pseudomonas aeruginosa PAO1 ATCC 15692 measured after 1 to 3 hrs by serial dilution method
# Staphylococcus aureus [26] = assay: Antibacterial activity against methicillin-resistant Staphylococcus aureus ATCC 43300 assessed as colony forming units at 50 ug/ml measured after 6 hrs by serial dilution method (reference value: 64.33 +/- 3.51 10^6CFU); format: functional; procedure, shortened: as §1
# Staphylococcus aureus [27] = assay: Antibacterial activity against methicillin-resistant Staphylococcus aureus ATCC 43300 assessed as colony forming units at 10 ug/ml measured after 24 hrs by serial dilution method (reference value: 74 +/- 2 10^6CFU); format: functional; procedure, shortened: as §1
# Staphylococcus aureus [28] = assay: Antibacterial activity against methicillin-resistant Staphylococcus aureus ATCC 43300 assessed as colony forming units at 10 ug/ml measured after 6 hrs by serial dilution method (reference value: 64.33 +/- 3.51 10^6CFU); format: functional; procedure, shortened: as §1
SMILES,Activity [1] [%],Activity [2] [×10³ CFU],Activity (Pseudomonas aeruginosa [3]) [×10⁸ CFU],Activity [4] [×10³ CFU],Activity (Staphylococcus aureus [5]) [×10⁶ CFU],Activity (Staphylococcus aureus [6]) [×10⁶ CFU],EC50 [7] [µM],Activity (Pseudomonas aeruginosa [8]) [×10⁸ CFU],Activity (Pseudomonas aeruginosa [9]) [×10⁸ CFU],Activity [10] [×10³ CFU],Activity (Pseudomonas aeruginosa [11]) [×10⁸ CFU],Activity (Pseudomonas aeruginosa [12]) [×10⁸ CFU],Activity (Staphylococcus aureus [13]) [×10⁶ CFU],Activity (Staphylococcus aureus [14]) [×10⁶ CFU],Activity [15] [×10³ CFU],Activity (Staphylococcus aureus [16]) [×10⁶ CFU],Activity [17] [%],Activity (Pseudomonas aeruginosa [18]) [×10⁸ CFU],Activity (Pseudomonas aeruginosa [19]) [×10⁸ CFU],Activity (Pseudomonas aeruginosa [20]) [×10⁸ CFU],also measured
O=C(/C=C/c1ccc(O)c(O)c1)Nc1ccccc1Nc1ccccc1,78.1,15,61,35.33,0,8.66,14.7,32.66,21.33,0,53.66,10.66,68.33,5,54,58,51.9,0,0,91.66,Activity (Pseudomonas aeruginosa [21]): 22.33 ×10⁸ CFU; Activity [22]: 8 ×10³ CFU; Activity (Staphylococcus aureus [23]): 11.66 ×10⁶ CFU; Activity (Staphylococcus aureus [24]): 68.2%; Activity (Pseudomonas aeruginosa [25]): Dose-dependent effect; Activity (Staphylococcus aureus [26]): 30.33 ×10⁶ CFU; Activity (Staphylococcus aureus [27]): 41.66 ×10⁶ CFU; Activity (Staphylococcus aureus [28]): 48 ×10⁶ CFU
Cc1ccc(O)c(NC(=O)/C=C/c2ccc(O)c(O)c2)c1,45.6,6.33,62,58,0,13.66,6.57,69.66,38.33,0,87,14,75.66,14,62.66,61,63.8,0,0,112,Activity (Pseudomonas aeruginosa [21]): 23.33 ×10⁸ CFU; Activity [22]: 36.33 ×10³ CFU; Activity (Staphylococcus aureus [23]): 0 ×10⁶ CFU; Activity (Staphylococcus aureus [24]): 89.6%; Activity (Pseudomonas aeruginosa [25]): Dose-dependent effect; Activity (Staphylococcus aureus [26]): 27.33 ×10⁶ CFU; Activity (Staphylococcus aureus [27]): 41.33 ×10⁶ CFU; Activity (Staphylococcus aureus [28]): 44.66 ×10⁶ CFU
